Experiments:
MCF7 [1] = assay: Inhibition of VEGFR2 protein expression in human MCF7 cells at cytotoxic IC50 after 24 hrs by ELISA relative to untreated control; type: functional
Summary of the method: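 MCF-7 cells treated with compound in DMSO for 24 h at 37 °C, humidified 5% CO2. Cells were harvested and homogenised in saline. VEGFR-2 in homogenate was measured by double-antibody sandwich ELISA (monoclonal capture, biotinylated goat polyclonal detection, avidin-biotin-peroxidase, TMB, OD 451 nm). Levels (ng/ml) came from a standard curve as duplicate determinations, and % change was taken versus untreated cells.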

MCF7 [2] = assay: Cytotoxicity against human MCF7 cells assessed as reduction in cell viability after 48 hrs by SRB assay; type: functional, cell-based; conditions: MCF7, 48 h
Summary of the method: (§1)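 Cells seeded and allowed to attach 24 h, then exposed to compound at […] for 48 h at 37 °C, 5% CO2. Fixed, stained with sulforhodamine B, bound dye released in Tris EDTA and read on ELISA reader. IC50 taken from survival curve (surviving fraction vs concentration); mean of four independent experiments.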

HepG2 = assay: Cytotoxicity against human HepG2 cells assessed as reduction in cell viability after 48 hrs by SRB assay; type: functional, cell-based; conditions: HepG2, 48 h; summary of the method: as §1
[3] = target: Vascular endothelial growth factor receptor 2 (Homo sapiens, UniProt P35968); assay: Inhibition of human VEGFR2 using TMB substrate by ELISA
Vascular endothelial growth factor receptor 2, sequence (P35968 whole entry): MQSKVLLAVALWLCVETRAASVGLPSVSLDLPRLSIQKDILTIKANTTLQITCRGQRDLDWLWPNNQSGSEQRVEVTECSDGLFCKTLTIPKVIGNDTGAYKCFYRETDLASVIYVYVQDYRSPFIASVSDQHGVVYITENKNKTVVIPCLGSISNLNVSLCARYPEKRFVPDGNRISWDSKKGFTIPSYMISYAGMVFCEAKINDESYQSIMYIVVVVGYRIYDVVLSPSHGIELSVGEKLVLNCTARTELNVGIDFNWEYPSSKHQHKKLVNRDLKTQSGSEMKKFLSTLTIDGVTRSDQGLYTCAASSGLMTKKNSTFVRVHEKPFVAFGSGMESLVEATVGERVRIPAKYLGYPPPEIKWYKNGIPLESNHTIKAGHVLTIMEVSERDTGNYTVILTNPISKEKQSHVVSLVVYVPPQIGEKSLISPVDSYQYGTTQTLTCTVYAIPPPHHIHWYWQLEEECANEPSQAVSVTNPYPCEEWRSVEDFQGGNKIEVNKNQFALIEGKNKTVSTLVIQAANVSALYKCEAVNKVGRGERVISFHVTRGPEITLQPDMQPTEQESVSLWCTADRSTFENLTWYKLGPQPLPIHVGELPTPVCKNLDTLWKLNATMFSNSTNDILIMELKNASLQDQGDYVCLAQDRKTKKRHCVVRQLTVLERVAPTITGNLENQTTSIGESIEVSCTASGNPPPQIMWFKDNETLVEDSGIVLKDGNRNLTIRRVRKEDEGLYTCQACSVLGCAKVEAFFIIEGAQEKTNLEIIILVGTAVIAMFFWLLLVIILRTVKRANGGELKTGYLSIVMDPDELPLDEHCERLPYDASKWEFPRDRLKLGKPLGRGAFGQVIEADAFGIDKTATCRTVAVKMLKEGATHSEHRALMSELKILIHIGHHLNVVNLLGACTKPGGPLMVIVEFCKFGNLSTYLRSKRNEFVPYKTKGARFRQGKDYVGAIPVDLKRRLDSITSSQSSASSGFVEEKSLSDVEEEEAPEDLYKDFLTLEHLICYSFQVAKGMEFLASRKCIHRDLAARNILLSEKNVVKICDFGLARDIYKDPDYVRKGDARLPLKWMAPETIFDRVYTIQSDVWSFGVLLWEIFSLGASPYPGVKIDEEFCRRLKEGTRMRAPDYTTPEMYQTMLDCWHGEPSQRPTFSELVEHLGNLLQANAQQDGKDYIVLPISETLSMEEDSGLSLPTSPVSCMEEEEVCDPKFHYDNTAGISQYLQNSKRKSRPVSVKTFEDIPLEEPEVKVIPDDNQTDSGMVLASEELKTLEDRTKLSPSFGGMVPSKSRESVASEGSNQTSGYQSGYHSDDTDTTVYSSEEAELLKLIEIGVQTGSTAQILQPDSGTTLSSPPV

| SMILES | inhibition (INH) (MCF7 [1]) [%] | IC50 (MCF7 [2]) | IC50 (HepG2) [µM] | IC50 [3] [µM] |
| --- | --- | --- | --- | --- |
| Cc1ccc(-c2nc3ccccc3[nH]2)o1 | 39 | 55.6 µM |  |  |
| ClC(Cl)(Cl)c1nnc(Cn2c(-c3ccco3)nc3ccccc32)o1 |  | > 131 µM | 85.6 |  |
| Cc1ccc(-c2nc3ccccc3n2CC(=O)N/N=C/c2ccccc2Cl)o1 | 96 | 21.2 µM | 22.6 | 1.26 |
| c1ccc2[nH]c(-c3ccc(CN4CCOCC4)o3)nc2c1 | 58 | 55.5 µM | 128 |  |
| NC(=O)Cn1c(-c2ccco2)nc2ccccc21 | 13 | 118 µM | 157 |  |
| Cc1ccc(-c2nc3ccccc3n2C(=O)n2c(-c3ccc(C)o3)nc3ccccc32)o1 | 9 | 58.3 µM | > 118 |  |
| Cc1ccc(-c2nc3ccccc3n2Cc2nnco2)o1 |  | > 177 µM | 132 |  |
| O=C(CCl)n1c(-c2ccco2)nc2ccccc21 | 40 | 60.9 µM | 60.9 |  |
| SC1=NNCC(n2c(-c3ccco3)nc3ccccc32)=N1 | 40 | 60.5 µM | 62.1 |  |
| COC(=O)Cn1c(-c2ccc(C)o2)nc2ccccc21 | 38 | 87 µM | > 185 |  |
| CCOC(=O)CSc1nnc(Cn2c(-c3ccco3)nc3ccccc32)s1 | 92 | 28.5 µM | 62.1 |  |
| O=C(Cn1c(-c2ccco2)nc2ccccc21)N/N=C/c1ccccc1Cl | 94 | 26.1 µM | 25.9 | 0.64 |
| N#C/C(=C1/SCC(=O)N1c1ccccc1)n1c(-c2ccco2)nc2ccccc21 | 55 | 55.9 µM | 39.6 |  |
| O=C(O)Cn1c(-c2ccco2)nc2ccccc21 | 61 | 63.1 µM | 149 |  |
| NNC(=O)Cn1c(-c2ccco2)nc2ccccc21 | 19 |  | > 195 |  |
| Cc1ccc(-c2nc3ccccc3n2CC(=O)O)o1 | 20 | 139 µM | > 195 |  |

| SMILES | inhibition (INH) (MCF7 [1]) [%] | IC50 (MCF7 [2]) | IC50 (HepG2) [µM] | IC50 [3] [µM] |
| --- | --- | --- | --- | --- |
| COC(=O)Cn1c(-c2ccco2)nc2ccccc21 | 61 | 80.6 µM | 67.3 |  |
| N#CCn1c(-c2ccco2)nc2ccccc21 | 39 | 88.1 µM | 88.1 |  |
| O=C1CS/C(=C/n2c(-c3ccco3)nc3ccccc32)N1 | 86 | 29.1 µM | 31.1 |  |
| CNC(=O)c1cc(Oc2ccc(NC(=O)Nc3ccc(Cl)c(C(F)(F)F)c3)cc2)ccn1 [SORAFENIB] | 95.75 | 4.33 µg/mL |  |  |
| CC/C(=C(\c1ccccc1)c1ccc(OCCN(C)C)cc1)c1ccccc1 [TAMOXIFEN] | 98 |  |  |  |
| S=c1[nH]nc(Cn2c(-c3ccco3)nc3ccccc32)s1 | 14 | 52.6 µM | 47.6 |  |
| N=C(Cn1c(-c2ccco2)nc2ccccc21)NN | 27 | 53.1 µM | 74.5 |  |
| N=C1N=C(n2c(-c3ccco3)nc3ccccc32)CN1 | 22 | 93 µM | 63.5 |  |
| Cc1ccc(-c2nc3ccccc3n2CC(=O)NN)o1 | 24 | 68.3 µM | > 185 |  |
| CCOC(=O)Cn1c(-c2ccc(C)o2)nc2ccccc21 | 25 | 63.5 µM | > 176 |  |
| NNC(=O)CSc1nnc(Cn2c(-c3ccco3)nc3ccccc32)s1 | 96 | 21.4 µM | 26.9 | 1.41 |
| CCOC(=O)Cn1c(-c2ccco2)nc2ccccc21 | 57 | 57.3 µM | > 185 |  |
| NC(=O)/C(=C\c1ccccc1Cl)n1c(-c2ccco2)nc2ccccc21 | 57 | 40 µM | 44.8 |  |
| Cc1ccc(-c2nc3ccccc3n2C(=O)C(=O)n2c(-c3ccc(C)o3)nc3ccccc32)o1 | 17 | 65.6 µM | > 111 |  |
| NC(=O)/C(=C\c1ccccc1)n1c(-c2ccco2)nc2ccccc21 | 80 | 38.6 µM | 63 |  |
| c1coc(-c2nc3ccccc3[nH]2)c1 [FUBERIDAZOLE] | 43 | 106 µM | 103 |  |
